Data: ChEMBL document CHEMBL4725264, “Synthesis and biological evaluation of a novel photo-activated histone deacetylase inhibitor” (Bioorg Med Chem Lett, 2020)
The source made the active and inactive calls. No cut-off for these calls is given here.

Experiments:
[1] = target: T1, Histone deacetylase (Homo sapiens) (UniProt Q13547+O15379+Q9UBN7+Q92769+Q9UQL6+Q8WUI4+Q9BY41+Q96DB2+P56524+Q9UKV0+Q969S8); test: Inhibition of HDAC in human HL-60 cells assessed as increase in H3 histone acetylation at 10 uM after 24 hrs by Western blot anlaysis; assay type: cell-based
How it was run: (§1)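 Caged compound coated on angioplasty balloon at 3.0ug/mm2. Balloon either exposed to 365 nm UV (65mW, 4 min) or left unexposed, then compound eluted. HL60 cells (RPMI-1640, 10% heat-inactivated FCS, 37 °C, 5% CO2) treated with eluate at 10.0 µM for 24 h, then PBS-washed. Histones acid-extracted (H2SO4, acetone precipitation), quantified by Bradford. 25 µg per lane run on 15% SDS-PAGE and transferred to PVDF. Blocked in 5% milk, probed overnight at 4 °C with anti-acetyl histone H3, detected with HRP anti-rabbit IgG (1:1000). Untreated cells as control.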

[2] = system: HUVEC; test: Cytotoxicity against HUVEC at 1.0 mmol/L after 24 hrs by trypan blue staining based assay; assay type: cell-based; conditions: human, 1000 µM
How it was run: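 HUVECs (pooled donor) grown in Medium-199 with 20% FCS, endothelial cell growth factor and heparin, 37 °C, 5% CO2. Agents dissolved in 100% DMSO and added at final 1.0 mmol/L for 24 h. Viability scored by 0.4% trypan blue exclusion right after culture, relative to viable count at start. Untreated cells as control. At least 3 repeats, averaged.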

[3] = target: T1, Histone deacetylase (Homo sapiens); test: Inhibition of HDAC in human HL-60 cells assessed as increase in H3 histone acetylation at 10 uM under UV irradiation after 24 hrs by Western blot anlaysis; assay type: cell-based; how it was run: as §1
[4] = Drug metabolism assessed as photolysis by measuring parent compound at 4.26 mM using MeCN and Water (1:3) as solvent system measured upon irradiation with 8-Watt UV365nm light after 30 mins by HPLC analysis; assay type: physicochemical; conditions: MeCN and water (1:3) solvent system, read-out: Drug metabolism
How it was run: (§2)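 Caged compound prepared as 4.26 mM solution in MeCN/water (1:3). Irradiated with 8-Watt 365 nm UV lamp. Aliquots taken at 30, 45, 60, 75 and 90 min and analysed by HPLC for remaining caged parent and released hydroxamic acid (identified by m/z). Carboxamide side product tracked by its separate peak.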

[5] = Drug metabolism assessed as photolysis by measuring parent compound at 4.26 mM using MeCN and Water (1:3) as solvent system measured upon irradiation with 8-Watt UV365nm light after 45 mins by HPLC analysis; assay type: physicochemical; conditions: MeCN and water (1:3) solvent system, read-out: Drug metabolism; how it was run: as §2
[6] = Drug metabolism assessed as photolysis by measuring parent compound at 4.26 mM using MeCN and Water (1:3) as solvent system measured upon irradiation with 8-Watt UV365nm light after 60 mins by HPLC analysis; assay type: physicochemical; conditions: MeCN and water (1:3) solvent system, read-out: Drug metabolism; how it was run: as §2
[7] = Drug metabolism assessed as photolysis by measuring parent compound at 4.26 mM using MeCN and Water (1:3) as solvent system measured upon irradiation with 8-Watt UV365nm light after 75 mins by HPLC analysis; assay type: physicochemical; conditions: MeCN and water (1:3) solvent system, read-out: Drug metabolism; how it was run: as §2
[8] = Drug metabolism assessed as photolysis by measuring parent compound at 4.26 mM using MeCN and Water (1:3) as solvent system measured upon irradiation with 8-Watt UV365nm light after 90 mins by HPLC analysis; assay type: physicochemical; conditions: MeCN and water (1:3) solvent system, read-out: Drug metabolism; how it was run: as §2
[9] = Drug metabolism assessed as photolysis by measuring parent compound at 85 uM using DMSO, EtOH and water (4:4:92) as solvent system measured upon irradiation with 100mW UV365nm light after 2 mins by HPLC analysis; assay type: physicochemical
[10] = Drug metabolism assessed as photolysis by measuring parent compound at 85 uM using DMSO, EtOH and water (4:4:92) as solvent system measured upon irradiation with 100mW UV365nm light after 4 mins by HPLC analysis; assay type: physicochemical; conditions: EtOH and water (4:4:92) solvent system, read-out: Drug metabolism
[11] = Drug metabolism assessed as photolysis by measuring parent compound at 85 uM using DMSO, EtOH and water (4:4:92) as solvent system measured upon irradiation with 100mW UV365nm light after 6 mins by HPLC analysis; assay type: physicochemical; conditions: EtOH and water (4:4:92) solvent system, read-out: Drug metabolism

Row | SMILES | inhibition [1] | Activity [2] | inhibition [3] | remaining at 0.5 h, 4260 µM [4] [%] | remaining at 0.75 h, 4260 µM [5] [%] | remaining at 1 h, 4260 µM [6] [%] | remaining at 1.25 h, 4260 µM [7] [%] | remaining at 1.5 h, 4260 µM [8] [%] | Drug metabolism [9] [%] | remaining at 4 min, 85 µM [10] [%] | remaining at 0.1 h, 85 µM [11] [%]
1 | CS(=O)(=O)Nc1cccc(-c2ccc(C(=O)NO)cc2)c1 | Active | Toxic | – | – | – | – | – | – | – | – | –
2 | CC(=O)O[C@H]1C(=O)[C@@]2(C)[C@H]([C@H](OC(=O)c3ccccc3)[C@]3(O)C[C@H](OC(=O)[C@H](O)[C@@H](NC(=O)c4ccccc4)c4ccccc4)C(C)=C1C3(C)C)[C@]1(OC(C)=O)CO[C@@H]1C[C@@H]2O [PACLITAXEL] | – | Toxic | – | – | – | – | – | – | – | – | –
3 | COc1cc(C(C)ONC(=O)c2ccc(-c3cccc(NS(C)(=O)=O)c3)cc2)c([N+](=O)[O-])cc1OCCCC(=O)O (centres undefined) | inactive | Non-Toxic | Active | 53.3 | 18 | 8.4 | 2.4 | 0.7 | 28.9 | 11.1 | 8.2
